Experimental data published in ChEMBL document CHEMBL2169846, “Design and synthesis of Pictet-Spengler condensation products that exhibit oncogenic-RAS synthetic lethality and induce non-apoptotic cell death” (Bioorg Med Chem Lett, 2012).
Activity calls are given as the source filed them. No cut-off for these calls is given here.

Legend:
[1] = Cytotoxicity against human HT1299 cells after 48 hrs by alamar blue assay; format: functional; conditions: HT1299, 48 h, read-out: LC50 (the source's name)
HT-1080 [2] = test: Cytotoxicity against human HT1080 cells after 48 hrs by alamar blue assay; format: functional; conditions: HT-1080, 48 h, read-out: LC50 (the source's name)
BJeLR [3] = test: Cytotoxicity against human BJeLR cells expressing RAS G12V mutant at 20 ug/mL after 48 hrs by alamar blue assay; format: functional, cell-based
[4] = tested on: E3 ubiquitin-protein ligase Mdm2 (Homo sapiens), Q00987 [C464A]; test: Inhibition of Mdm2 C464A mutant at 20 ug/mL after 2 hrs by cell-based luciferase assay
RKO = test: Cytotoxicity against human RKO cells after 48 hrs by alamar blue assay; format: functional; conditions: read-out: LC50 (the source's name)
MCF7 [5] = test: Cytotoxicity against human MCF7 cells after 48 hrs by alamar blue assay; format: functional; conditions: MCF7, 48 h, read-out: LC50 (the source's name)
[6] = biological target: E3 ubiquitin-protein ligase Mdm2 (Homo sapiens) (UniProt Q00987); test: Inhibition of wild type Mdm2 at 20 ug/mL after 2 hrs by cell-based luciferase assay
U2OS = test: Cytotoxicity against human U2OS cells after 48 hrs by alamar blue assay; format: functional; conditions: read-out: LC50 (the source's name)
[7] = Cytotoxicity against human BJeH cells expressing wild type RAS after 48 hrs by alamar blue assay; format: functional, cell-based; conditions: read-out: LC50 (the source's name)
[8] = Cytotoxicity against human BJeLR cells expressing RAS G12V mutant; format: functional; conditions: read-out: LC50 (the source's name)
BJeH [9] = test: Induction of apoptosis in human BJeH cells expressing wild type RAS assessed as caspase 7 activation after 28 hrs by Apo-One assay; format: functional, cell-based
How it was run: (§1)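 BJ-TERT and BJ-TERT/LT/ST/RAS(V12) cells given compound as a two-fold, 14-point dilution series for 28 h. Alamar blue then added for viability, and caspase 3/7 activation detected by Apo-ONE in the same wells.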

[10] = Cytotoxicity against human BJeH-LT cells expressing wild type RAS; format: functional; conditions: read-out: LC50 (the source's name)
BJeH [11] = test: Induction of apoptosis in human BJeH cells expressing wild type RAS assessed as caspase 3 activation after 28 hrs by Apo-One assay; format: functional, cell-based; how it was run: as §1
BJeH [12] = test: Induction of reactive oxygen species production in human BJeH cells expressing wild type RAS after 18 hrs by DCF-based flow cytometric analysis; format: functional, cell-based
[13] = Growth inhibition of human BJeH-LT cells expressing wild type RAS relative to control; format: functional
How it was run: (§2)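 Four cell lines treated for 48 h in a two-fold, 7-point dilution series. Viability by Alamar blue reading. LC50 and maximum growth-inhibitory efficacy were tabulated as ± SEM of triplicates.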

[14] = Cytotoxicity against human DRD cells expressing RAS G12V mutant; format: functional; conditions: read-out: LC50 (the source's name)
BJeLR [15] = test: Cytotoxicity against human BJeLR cells expressing RAS G12V mutant at 30 uM at 12 hrs by trypan blue staining; format: functional, cell-based
How it was run: (§3)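 Time-course in BJ-TERT/LT/ST/RAS^V12 cells exposed for the designated times to erastin (10 µM), test compound (30 µM) or RSL3 (0.57 µM) to follow onset of death. Data representative of duplicate experiments.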

[16] = Ratio of MEL24 LC50 to compound LC50 for human BJeLR cells expressing RAS G12V mutant; format: functional
[17] = Selectivity ratio of LC50 for human BJeH cells to LC50 for human BJeLR cells expressing RAS G12V mutant; format: functional
How it was run: (§4)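 LC50 of BJ-TERT divided by LC50 of the RAS(V12)-transformed line or of DRD cells.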

[18] = Growth inhibition of human BJeLR cells expressing RAS G12V mutant relative to control; format: functional; how it was run: as §2
[19] = Cytotoxicity against human BJeH cells expressing wild type RAS; format: functional; conditions: read-out: LC50 (the source's name)
BJeLR [20] = test: Induction of reactive oxygen species production in human BJeLR cells expressing RAS G12V mutant after 18 hrs by DCF-based flow cytometric analysis; format: functional, cell-based
BJeLR [21] = test: Induction of apoptosis in human BJeLR cells expressing RAS G12V mutant assessed as caspase 7 activation after 28 hrs by Apo-One assay; format: functional, cell-based; how it was run: as §1
[22] = Stability of the compound in phosphate buffered saline after 24 hrs by mass spectroscopy; format: physicochemical; conditions: buffer
[23] = Growth inhibition of human BJeH cells expressing wild type RAS relative to control; format: functional; how it was run: as §2
[24] = Selectivity ratio of LC50 for human BJeH cells to LC50 for human DRD cells; format: functional; how it was run: as §4
BJeLR [25] = test: Cytotoxicity against human BJeLR cells expressing RAS G12V mutant at 30 uM at 24 hrs by trypan blue staining; format: functional, cell-based; how it was run: as §3
MCF7 [26] = test: Cytotoxicity against human MCF7 cells at 20 ug/mL after 48 hrs by alamar blue assay; format: functional, cell-based
How it was run: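 Each cell line exposed for 48 h to a 2-fold, 12-point dilution series beginning at 20 µg/mL. Viability by Alamar blue; LC50 derived from the curves.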

HT-1080 [27] = test: Cytotoxicity against human HT1080 after 48 hrs by alamar blue assay in presence of Boc-D-fmk; format: functional, cell-based
How it was run: (§5)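 HT1080 cells given the test compound together with a rescue agent: deferoxamine 152 µM, α-tocopherol 100 µM, z-VAD-fmk 45 µM or Boc-D-fmk 50 µM. Viability read out afterwards.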

HT-1080 [28] = test: Cytotoxicity against human HT1080 after 48 hrs by alamar blue assay in presence of deferoxamine; format: functional, cell-based; how it was run: as §5
[29] = Growth inhibition of human DRD cells expressing RAS G12V mutant relative to control; format: functional; how it was run: as §2
[30] = Stability of the compound assessed as GSH adduct formation after 24 hrs by mass spectroscopy; format: physicochemical
BJeLR [31] = test: Cytotoxicity against human BJeLR cells expressing RAS G12V mutant at high concentration after 28 hrs by alamar blue assay; format: functional, cell-based
How it was run: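 BJ-TERT/LT/ST/RAS^V12 cells treated for 28 h across a two-fold, 14-point dilution series. Viability was read by Alamar blue, and caspase 3/7 activation was detected by Apo-ONE in the same cells.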

HT-1080 [32] = test: Cytotoxicity against human HT1080 after 48 hrs by alamar blue assay in presence of alpha-tocopherol; format: functional, cell-based; how it was run: as §5
BJeH [33] = test: Cytotoxicity against human BJeH cells expressing wild type RAS at 30 uM after 24 hrs by trypan blue staining; format: functional, cell-based
[34] = Cytotoxicity against human BJeLR cells expressing RAS G12V mutant after 48 hrs by alamar blue assay; format: functional, cell-based; conditions: read-out: LC50 (the source's name)
BJeLR [35] = test: Induction of apoptosis in human BJeLR cells expressing RAS G12V mutant assessed as caspase 3 activation after 28 hrs by Apo-One assay; format: functional, cell-based; how it was run: as §1
HT-1080 [36] = test: Cytotoxicity against human HT1080 after 48 hrs by alamar blue assay in presence of z-VAD-fmk; format: functional, cell-based; how it was run: as §5
BJeH [37] = test: Cytotoxicity against human BJeH cells expressing wild type RAS at 20 ug/mL after 48 hrs by alamar blue assay; format: functional, cell-based
BJeLR [38] = test: Cytotoxicity against human BJeLR cells expressing RAS G12V mutant at 1 uM after 24 hrs by trypan blue staining; format: functional, cell-based
BJeH [39] = test: Cytotoxicity against human BJeH cells expressing wild type RAS at 1 uM after 24 hrs by trypan blue staining; format: functional, cell-based
BJeH [40] = test: Induction of reactive oxygen species production in human BJeH cells expressing wild type RAS after 6 hrs by DCF-based flow cytometric analysis; format: functional, cell-based
BJeH [41] = test: Cytotoxicity against human BJeH cells expressing wild type RAS at 568 nM after 24 hrs by trypan blue staining; format: functional, cell-based
BJeLR [42] = test: Cytotoxicity against human BJeLR cells expressing RAS G12V mutant at 0.57 uM at 24 hrs by trypan blue staining; format: functional, cell-based; how it was run: as §3
BJeLR [43] = test: Induction of reactive oxygen species production in human BJeLR cells expressing RAS G12V mutant after 6 hrs by DCF-based flow cytometric analysis; format: functional, cell-based
BJeLR [44] = test: Cytotoxicity against human BJeLR cells expressing RAS G12V mutant at 0.57 uM at 12 hrs by trypan blue staining; format: functional, cell-based; how it was run: as §3

E3 ubiquitin-protein ligase Mdm2 (Homo sapiens), sequence (Q00987 whole entry, looked up): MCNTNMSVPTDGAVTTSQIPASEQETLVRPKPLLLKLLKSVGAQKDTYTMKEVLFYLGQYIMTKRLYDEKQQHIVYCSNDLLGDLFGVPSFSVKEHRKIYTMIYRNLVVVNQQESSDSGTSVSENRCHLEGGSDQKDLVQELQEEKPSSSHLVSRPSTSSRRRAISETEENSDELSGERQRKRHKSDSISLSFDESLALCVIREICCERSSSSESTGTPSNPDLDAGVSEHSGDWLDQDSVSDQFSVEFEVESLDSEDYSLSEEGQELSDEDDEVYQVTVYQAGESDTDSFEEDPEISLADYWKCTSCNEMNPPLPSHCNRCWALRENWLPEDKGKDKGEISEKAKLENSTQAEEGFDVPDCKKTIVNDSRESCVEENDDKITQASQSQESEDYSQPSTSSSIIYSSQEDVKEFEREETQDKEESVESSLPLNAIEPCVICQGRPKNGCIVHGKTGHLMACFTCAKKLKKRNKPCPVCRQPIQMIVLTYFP
E3 ubiquitin-protein ligase Mdm2 (Homo sapiens), Q00987 [C464A], sequence (Q00987 whole entry C464A): as the sequence (Q00987 whole entry, looked up) above, with C464A counted along it

In the case of `CC(CO)C1c2[nH]c3ccccc3c2CCN1C(=O)OC(C)(C)C` (stereo not drawn), the CC50 [1] is reported as 24.8 µM, the CC50 (HT-1080 [2]) is reported as 46 µM and the Activity (BJeLR [3]) is reported as “inactive”. For the same compound, the inhibition [4] was “inactive”, the CC50 (RKO) was 16 µM and the CC50 (MCF7 [5]) was 22.1 µM. The inhibition [6] was “inactive”, the CC50 (U2OS) was 17.8 µM and the CC50 [7] was 60.7 µM.
With `CCOC(=O)C1c2c(c3ccccc3n2C)CCN1C(=O)OC` (stereo not drawn) the CC50 [8] was 20.3 µM, the Activity (BJeH [9]) was “inactive” and the CC50 [10] was 266 µM. For the same compound, the Activity (BJeH [11]) was “inactive”, the CC50 [1] was 30 µM and the Activity (BJeH [12]) was “Active”. The “growth inhibition (GI)” value [13] was 8.5%, the CC50 [14] was 102 µM and the Activity (BJeLR [15]) was “Active”. For the same compound, the Ratio [16] was 4, the Ratio [17] was 10 and the “growth inhibition (GI)” value [18] was 98.7%. For the same compound, the CC50 [19] was 179 µM, the Activity (BJeLR [20]) was “Active” and the Activity (BJeLR [21]) was “inactive”. For the same compound, the inhibition [4] was “inactive”, the Stability [22] was “Stable” and the CC50 (RKO) was 31.6 µM. The “growth inhibition (GI)” value [23] was 22.1%, the Ratio [24] was 3 and the Activity (BJeLR [25]) was “Active”. For the same compound, the Activity (MCF7 [26]) was “inactive”, the Activity (HT-1080 [27]) was “Active” and the inhibition [6] was “inactive”. The Activity (HT-1080 [28]) was “inactive”, the “growth inhibition (GI)” value [29] was 67% and the Stability [30] was “Stable”. For the same compound, the Activity (BJeLR [31]) was “Active”, the Activity (HT-1080 [32]) was “inactive” and the Activity (BJeH [33]) was “inactive”. For the same compound, the CC50 [34] was 6.3 µM, the Activity (BJeLR [35]) was “inactive” and the CC50 [7] was 63.2 µM. For the same compound, the Activity (HT-1080 [36]) was “Active”.
For `CC(CC1C(=O)N(C)C(=O)N(C)C1=O)C1c2c(c3ccccc3n2C(=O)OC(C)(C)C)CCN1C(=O)OC(C)(C)C` (stereo not drawn), the CC50 [1] was 16.9 µM, the Activity (BJeH [37]) was “inactive” and the CC50 (HT-1080 [2]) was 14.6 µM. For the same compound, the inhibition [4] was “inactive”, the CC50 (RKO) was 11.4 µM and the CC50 (MCF7 [5]) was 9.8 µM. The inhibition [6] was “inactive”, the CC50 (U2OS) was 12.1 µM and the CC50 [34] was 35.2 µM.
With `CN[C@@H]1C[C@H]2O[C@@](C)([C@@H]1OC)n1c3ccccc3c3c4c(c5c6ccccc6n2c5c31)C(=O)NC4` the Activity (BJeLR [38]) was “Active” and the Activity (BJeH [39]) was “Active”.
For `COC(=O)c1ccc(C2c3[nH]c4ccccc4c3CC(C(=O)OC)N2C(=O)CCl)cc1` (stereo not drawn), the Activity (BJeH [40]) was “Active”, the Activity (BJeH [41]) was “inactive” and the Activity (BJeLR [42]) was “Active”. For the same compound, the Activity (BJeLR [43]) was “Active” and the Activity (BJeLR [44]) was “Active”.
With `CCOC(=O)C(C)C1c2c(c3ccccc3n2C(=O)OC(C)(C)C)CCN1C(=O)OC(C)(C)C` (stereo not drawn) the CC50 [1] was 42.3 µM, the Activity (BJeH [37]) was “inactive” and the CC50 (HT-1080 [2]) was 25.2 µM. For the same compound, the Activity (BJeLR [3]) was “inactive”, the inhibition [4] was “inactive” and the CC50 (RKO) was 9.9 µM. For the same compound, the CC50 (MCF7 [5]) was 9.5 µM, the inhibition [6] was “inactive” and the CC50 (U2OS) was 14.1 µM.
